FGF22 binding: binders of recombinant human FGF22 by thermal shift | SYPRO orange fluorescence; percent of sucrose octasulfate shift, DMSO zero | AID 651658 | Q9HCT0 | 1.5% of 340,000 active | activity (Tm shift, normalised), % at 9.99 µM;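 active means mean Tm shift, scaled 0 neutral to 100 positive control, at about 1.3% or above, every replicate too, limit read from the data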
Target sequence (Q9HCT0 whole entry, looked up): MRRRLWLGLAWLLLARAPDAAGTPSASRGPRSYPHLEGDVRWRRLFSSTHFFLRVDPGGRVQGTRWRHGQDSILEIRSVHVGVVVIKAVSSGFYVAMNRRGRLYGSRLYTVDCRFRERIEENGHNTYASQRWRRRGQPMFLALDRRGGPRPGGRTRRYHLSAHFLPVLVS
NR3A LBD binder: modulates the human NR3A ligand-binding domain; 2.5% of 340,000 active; AID 1259313; Tm shift relative to glycine control, % at 25 µM; NR3A LBD differential scanning fluorimetry, Tm shift; 0% = protein alone, 100% = glycine-bound protein;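 active means melting temperature shift of at least 10% of the positive control shift, at one fixed dose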
NS3 helicase inh: blocks Hepatitis C virus NS3 helicase unwinding. NS3 helicase DNA unwinding, Cy5 molecular beacon fluorescence. inhibition, % at 10.9 µM. 0.56% of 290,000 active. AID 1800;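 active means inhibition above the mean of all tested compounds plus 3 SD, set per campaign, cut at about 35% in these data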;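 further: 0% = DMSO wells and 100% = thioflavine S control wells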
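System: NS3 helicase fragment of HCV / Schedule: 1 h at 25 °C / Control set: DMSO alone as 0% and 110 µM thioflavine S as 100% / Reagent: Cy5/quencher beacon DNA duplex and ATP to start / Technique: Cy5 fluorescence / Replication: singlicate / Evaluation: % inhibition of end-to-start signal ratio versus controls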
EBNA-1 inhibitor: blocks EBNA-1 binding to DNA; EBNA-1 DNA binding, fluorescence polarization; inhibition, % at 14.8 µM; 0.34% of 300,000 active; AID 1950; in the data active means inhibition above about 28%
ZTA DNA inh: blocks Epstein-Barr virus ZTA, an EBNA-1 counter-screen | P03206 | ZTA-DNA binding, fluorescence polarization | inhibition, % at 11 µM | 0.15% of 320,000 active; in the data active means inhibition above about 33%
Target sequence (P03206 whole entry, looked up): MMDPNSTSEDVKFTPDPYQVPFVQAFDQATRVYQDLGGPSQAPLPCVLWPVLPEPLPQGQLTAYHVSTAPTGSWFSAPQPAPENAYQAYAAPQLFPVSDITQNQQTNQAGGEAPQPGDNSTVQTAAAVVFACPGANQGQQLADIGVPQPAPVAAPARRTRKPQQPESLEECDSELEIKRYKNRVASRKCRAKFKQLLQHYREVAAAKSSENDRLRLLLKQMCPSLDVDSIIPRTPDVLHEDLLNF
FID counter: fluorescent intercalator displacement, NS3 helicase counter-screen; DNA fluorescent intercalator displacement, fluorescence; inhibition, % at 7.9 µM; 0.17% of 290,000 active; in the data active means inhibition above about 37%;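 further: 0% = vehicle and 100% = reference compound; higher means more ethidium bromide displaced from hairpin DNA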
Active calls of the source: *; nt = no result given; ! = not active in a repeat. Only some compounds are listed: those with a hit (about 3.6% of all), similar ones and a draw of the others.

SMILES	FGF22 binding	NR3A LBD binder	NS3 helicase inh	EBNA-1 inhibitor	ZTA DNA inh	FID counter
CCCNC(=O)N1CC2(CN(S(=O)(=O)CC)C2)c2c(n(C)c3cc(OC)ccc23)[C@H]1CO	0	nt	nt	nt	nt	nt
CN(C)C(=O)c1cccc(-c2ccc(C3[C@H]4CNC[C@@H]3N4S(=O)(=O)c3ccccc3F)cc2)c1 (some centres not stated)	0	nt	nt	nt	nt	nt
CC(=O)C1=C(C)OC(N)=C(C#N)C1c1ccncc1 (configuration not stated)	nt	11*	-5	-6	5	0
CCN1CCN(c2cc(C)c3cc(NC(=O)c4ccc(OC)c(OC)c4)ccc3n2)CC1	0	0	2	4	-15	3
Cc1ccc(OCC(=O)N/N=C/c2cn[nH]c2-c2ccc(Cl)c(Cl)c2)cc1	nt	-8	-17	4	1	-5
COc1ccccc1C1NC(=O)CS1 (configuration not stated)	nt	14*	-3	-5	5	10
CCNc1ccc(C(=O)OCC(=O)NC(C)c2ccccc2)cc1[N+](=O)[O-] (configuration not stated)	0	1	-2	-9	5	-1
COc1ccc(/C=N/NC(=O)c2cc(Br)ccc2O)cc1Cn1cc(Cl)cn1	0	21*	-3	1	18	-10
ON=C1c2ccccc2-c2ccc(O)cc21	0	-15	nt	nt	nt	nt
COC(=O)C(Oc1ccc2c(-c3ccc(OC)cc3)cc(=O)oc2c1)c1ccccc1 (configuration not stated)	nt	0	10	-7	13	-13
CCN1CCCC1CNC(=O)C1CCN(Cc2nc(-c3cccc(Br)c3)oc2C)CC1 (configuration not stated)	nt	-4	-35	-9	-21	39*
CCOC(=O)c1nn(C)c2[nH]c(=O)n(C)c(=O)c12	44*	5	nt	nt	nt	nt
N#Cc1cccnc1Nc1ccc(Cl)cc1	43*	-2	13	6	-19	-5
NC(=O)c1ccsc1NC(=O)COC(=O)Cc1ccccc1[N+](=O)[O-]	0	nt	nt	nt	nt	nt
COc1cccc(-c2nc(C#N)c(N3CCN(C(=O)c4ccco4)CC3)o2)c1	0	11*	3	4	13	-45
Cc1c(Cl)c(C(F)(F)F)nn1CC(=O)NCc1ccco1	43*	3	9	0	0	-2
Cc1cc2nc(C3CCN(C(=S)NCC(C)C)CC3)[nH]c2cc1C	1.9*	1	-4	0	27	6
COCC(=O)N1CC2(C1)[C@H](c1ccccc1)[C@H](CO)N2Cc1ccccc1OC	0	nt	nt	nt	nt	nt
C[C@@H]1CCCCO[C@H](CN(C)Cc2ccc(Cl)c(Cl)c2)[C@@H](C)CN([C@H](C)CO)C(=O)c2cc(N(C)C)ccc2O1	43*!	nt	nt	nt	nt	nt
O=C(c1cccnc1)C1CCCN(Cc2nc(Cc3ccccc3F)no2)C1 (configuration not stated)	0	-1	-1	-1	1	-18
c1csc(-c2nc(NCCCN3CCOCC3)c3ccccc3n2)c1	0	0	22	-19	9	61*
CCOc1ccc(OCCCCNC(C)(C)C)cc1	0	-1	0	-9	-9	7
COCc1cn(CC[C@H]2CC[C@H](NC(=O)c3ccccc3)[C@H](CO)O2)nn1	0	nt	nt	nt	nt	nt
O=C(c1cccs1)C1CCCN(Cc2nc(Cc3ccccc3F)no2)C1 (configuration not stated)	43*	0	20	10	-21	-28
CC1=CC2=NC(=O)/C(=C\c3cc(C)n(-c4cccc(Cl)c4)c3C)C(=N)N2O1	0	-3	5	-3	-4	-2
SMILES	FGF22 binding	NR3A LBD binder	NS3 helicase inh	EBNA-1 inhibitor	ZTA DNA inh	FID counter
Cc1ccc(/C=C/C(=O)N2CCN(c3cccc(C(F)(F)F)c3)CC2)cc1	0	21*	-2	-1	-4	-7
CCOc1ccc(CNC(=S)N/N=C\c2ccc([N+](=O)[O-])cc2)cc1	nt	24*	-7	2	0	4
C[C@@H]1CN([C@@H](C)CO)C(=O)Cc2cc(NC(=O)Cc3cn(C)c4ccccc34)ccc2O[C@H]1CN(C)C(=O)Nc1ccc2c(c1)OCO2	0	nt	nt	nt	nt	nt
COc1ccc(N(CC(=O)N/N=C/c2ccc(N(C)C)cc2)S(=O)(=O)c2ccccc2)cc1	0	1	-14	-16	12	-27
Cc1ccccc1NS(=O)(=O)c1ccc(-c2ccc(=O)[nH]n2)o1	0	15*	11	4	14	-7
CCCCC(=O)Nc1ccc(C(=O)NCCc2ccc(S(N)(=O)=O)cc2)cc1	43*	1	9	-15	12	0
O=[N+]([O-])c1ccc(Cl)c2cccnc12	0	12*	3	-1	2	1
C/C(=N/NC(=O)CNC(=O)c1cccnc1)c1ccc(Cl)cc1	0	1	-1	12	-5	-10
C[C@H]1CN([C@@H](C)CO)C(=O)c2cc(NC(=O)Nc3cccc4ccccc34)ccc2O[C@@H]1CN(C)Cc1ccc(-c2ccccc2)cc1	-1	11*	nt	nt	nt	nt
CC(=O)Nc1ccc(S(=O)(=O)N(C)CCOCc2ccccc2)cc1	nt	16*	-4	3	1	-6
COc1ccc2c3c(n(C)c2c1)[C@H](CO)N(Cc1ccccc1)CC31CN(C(=O)C2CC2)C1	0	nt	nt	nt	nt	nt
Cc1cc(C)nc(NS(=O)(=O)c2ccc(NC(=O)c3cc(-c4ccccc4)nc4ccccc34)cc2)n1	0	19*	6	8	10	-13
CCCN=C1N(C)C[C@@H]2[C@@H]3C(=O)N(Cc4ccccc4)C(=O)[C@@H]3[C@](Cc3ccccc3)(C(=O)OC)N12	41	0	nt	nt	nt	nt
COc1ccccc1CC(=O)Nc1ccc(-c2nnc(-c3ccco3)o2)cc1	nt	4	-7	1	-3	-23
CCCCC1=C(C(=O)OCC)C(C(=O)OCC)Oc2ccccc21 (configuration not stated)	0	18*	nt	nt	nt	nt
Cc1noc(C)c1NC(=O)Nc1cccc2c1O[C@H](CN(C)Cc1ccc(C(=O)Nc3ccccc3N)cc1)[C@@H](C)CN([C@@H](C)CO)C2=O	0	nt	nt	nt	nt	nt
CO[C@@H]1CN(C)C(=O)c2cc(NC(=O)NC(C)C)ccc2OC[C@@H](C)N(C)C[C@H]1C	0	nt	nt	nt	nt	nt
CCN(C(=O)Cc1c(C(=O)O)n(C)c2ccccc12)c1ccc(F)cc1	43*	-2	-10	-2	13	-21
O=C(CN(Cc1ccccc1Cl)S(=O)(=O)c1ccc(Cl)cc1)N/N=C/c1ccc(C(=O)O)cc1	1.5*	-9	21	nt	nt	-27
COCCNC(=O)C[C@H]1C[C@@H]2c3cc(NC(=O)CC4CC4)ccc3O[C@@H]2[C@@H](CO)O1	0	nt	nt	nt	nt	nt
Cc1cc(NCc2ccccn2)ccc1Br	0	11*	-8	-1	-10	2
CC(C)(C)c1ccc(NC(=O)Nc2ccc(F)cc2)cc1	43*	14*	8	13	8	1
COc1cc2nc(NC(=O)c3ccco3)sc(=O)c2cc1OC	0	15*	3	1	17	-4
CCc1nnc(SCC(=O)Nc2ccc(NC(C)=O)cc2)n1-n1cccc1	0	18*	nt	-1	-3	nt

Assay outcomes: PubChem, several laboratories
